Tested on: MS2 coat protein
Assay: apparent Kd, MS2 coat protein; higher = weaker binding; RNA-MaP array; FMN 200 µM where present
Outline: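 Designs were transcribed by stalled E. coli RNA polymerase on Illumina sequencing-chip clusters. They were titrated with SNAP-549-labelled MS2 coat protein from 0.7 or 1.5 nM, doubling to 3 µM, without and then with constant ligand. Buffer: 100 mM Tris-HCl pH 7.5, 80 mM KCl, 4 mM MgCl2, BSA, DTT, yeast tRNA, Tween-20. Green signal was normalised to red-channel RNA signal and control-cluster median Fmax. Apparent Kd is the median of filtered per-cluster binding-curve fits.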

[1] = designed as: OFF switch for flavin mononucleotide, no ligand
[2] = ligand present: flavin mononucleotide, designed as: OFF switch for flavin mononucleotide
[3] = designed as: ON switch for flavin mononucleotide, no ligand
[4] = ligand present: flavin mononucleotide, designed as: ON switch for flavin mononucleotide

| Sequence | apparent Kd [1] | apparent Kd [2] | apparent Kd [3] | apparent Kd [4] |
| --- | --- | --- | --- | --- |
| UUUUCUUUUGUGAGGAUAUACUUGUUUUUUUUUUUGUAGAAGGCACAUGAGGAUCACCCAUGUACUCUUUCCUG | 0.0197 µM | 0.0226 µM |  |  |
| AAAGGACGAGGAUAUACAUGAGGAUCACCCAUGUAAAAAGCAUAAUAAAAUAACUUAUGUAGAAGGCGUCCAAA | 0.022 µM | 0.108 µM |  |  |
| UCCAAGCUAGGAUAUACCCAGGGUUUGUUCUCUAACAAAACACAUGAGGAUCACCCAUGUAGAAGGAGCCGGGA | 0.0582 µM | 0.0629 µM |  |  |
| UUUUAACAUGAGGAUCACCCAUGUGAGGAUAUCGAAAUUUAUAUUUAUAUUAAUAUAACGAGAAGGCACAUUUU | 0.0555 µM | 0.0832 µM |  |  |
| CCGGUAUAGGAGGAUAUAGGAGUCGAUAGACACCUAGAAGGCCUGACAUGAGGAUCACCCAUGUGUCCUACCGG | 0.017 µM | 0.02 µM |  |  |
| CUCGUGUCGGAGGAUAUCCAGCGCGAAAAUAAAGGAGAAGGCCGCACAUGAGGAUCACCCAUGUAACAUGGUCC | 0.0563 µM | 0.0764 µM |  |  |
| UGAAUCUAGUAAGGAUAUACACGAGAUACAAGUGUAGAAGGUACUUACAUGAGGAUCACCCAUGUAUACAUGGAUAAUAGAUAU |  |  | 0.291 µM | 0.182 µM |
| AUGGUUCGGUCAGGAUAUCGUAGAUUGAAUAGUAUGAUUUACAUGAGGAUCACCCAUGUUACAUACGAGAAGGGACCGAAUCAU | 0.0155 µM | 0.0104 µM |  |  |
| UACCCACAUGGGUAGUGGCAGCGUGAGGAUAUGGGUUGGAUACAUGAGGAUCACCCAUGUUCCUCCUAGAAGGCACUUGUAACC |  |  | 0.138 µM | 0.0248 µM |
| GGAUAGGACAGAGGAUAUGCCGAUAGGAUCUACUAUCGAAGAAUCCUCACAUGAGGAUCACCCAUGUAGAAGGCUGUCCUAUCG | 0.0238 µM | 0.131 µM |  |  |
| UGGAGGUCAGGAUAUGCAUGGCGGGACUUGCGUCGUGGCGUGCAGAAGGGACAUGAGGAUCACCCAUGUGGAGC | 0.0645 µM | 0.0837 µM |  |  |
| AUGCUUCACACAGGAUAUACAUGAGGAUCACCCAUGUGUGGGCGGUAGCUCGAAAGAGCUACCGGGUAGAAGGGUGUGAAGCAU | 0.0271 µM | 0.132 µM |  |  |
| GCUCGAUGAGCUGACUACAUGAGGAUCACCCAUGUAGAUGGGCAGGAUAUUUACGUGCUUUAUGUAGAGAAGGGCCCAUCGAGC |  |  | 0.324 µM | 0.114 µM |
| AAGGGUACUUUCGGAACGACAUGAGGAUCACCCAUGUAUACUGAGGAUAUCUACUACUAAGGACGGGAGAAGGCAGUGUAAUGU | 0.018 µM | 0.0203 µM |  |  |
| UUUAUACAUGAGGAUCACCCAUGUCAACAAAGUCGAGGAUAUGGGCAUAUUAUCUUAUUUCCAGAAGGCGAAUUCU |  |  | 0.233 µM | 0.0733 µM |
| GGUUGGCGAGGAUAUACAUGAGGAUCACCCAUGUGGUCCUAAGAUAAAAUAGACCUUUGUAGAAGGCGCGGGUC | 0.136 µM | 0.122 µM |  |  |
| AGUGUCAUCGAGAAGGCUUCAACAUGAGGAUCACCCAUGUUGUAAUAUGGGAGGAUAUCGAUGAUACAGCUACGUUUCGUAGCA |  |  | 0.007 µM | 0.00503 µM |
| GUCAGCUCGUGAGGAUAUACAAGACUGCUUCGGCAGUGUAUUAAGAUCACAUGAGGAUCACCCAUGUAGAAGGCACGAGCUGAU | 0.00812 µM | 0.0796 µM |  |  |
| GUAGUGUAUGUAGGAUAUGCGAAGCAAAGCUUCGCAGAAGGACAUGAGGAUCACCCAUGUAUUGCAGCCUGCAAUCAGGCUGCU | 0.0422 µM | 0.184 µM |  |  |
| AGAACUGAUAGAGGAUAUGUUUUACAUGAGGAUCACCCAUGUGUACAAGGAUCAAUAUAUUUGUUACAGAAGGCUAUUAGUGAG | 0.0118 µM | 0.0187 µM |  |  |
| GACUGCUGAGGAUAUACAUGAGGAUCACCCAUGUGCUUCAGCAUCGAAAGAUGCAUUGGUAGAAGGUAGUAGUC | 0.0114 µM | 0.0201 µM |  |  |
| AUGGUACAUGAGGAUCACCCAUGUCCAGCAAAUCAAGGAUAUGGACGACAAAUUUCUCGGCCAGAAGGUGAAACAA |  |  | 0.0394 µM | 0.0215 µM |
| UGGUACUAGGGAGGAUAUGGGAAGAUACAUGAGGAUCACCCAUGUUUAAGAAUGCCGAGAGGCAACUAGAAGGCCCUAGUACCU |  |  | 1.05 µM | 0.0453 µM |
| UUUUAACAUGAGGAUCACCCAUGUCGUUCAAAUCAAGGAUAUCAAGCGUGUGCGCACGCUUGAGAAGGUGAAGCUC |  |  | 0.0542 µM | 0.191 µM |
| CGCGAAAACAUAGGAUAUUGUUACAUGAGGAUCACCCAUGUCAACCAUGUAGCUCGAAUUGUUGACAAGAAGGAUGAGGUCGCG |  |  | 0.0483 µM | 0.103 µM |
| UGCAUCUGAGGAUAUCACAUGUGGAACAUGAGGAUCACCCAUGUGAUCCACAUGCCGUUGUGAGAAGGCAGUAAAA | 0.314 µM | 0.193 µM |  |  |
| AGCUGCCGGUCACAUGAGGAUCACCCAUGUAACCUGCAUUCACAGGAUAUGUUGGCUCCUUGCCGGCAGAAGGGUGAAGCGCCG |  |  | 0.371 µM | 0.107 µM |
| CGGCCGGGUCGAGGAUAUAAGUCUAGGACAUGAGGAUCACCCAUGUAUGUCUUAGAAGGCGACCCGGCCAGCCUGUUACAGGCA |  |  | 0.0317 µM | 0.00721 µM |

| Sequence | apparent Kd [1] | apparent Kd [2] | apparent Kd [3] | apparent Kd [4] |
| --- | --- | --- | --- | --- |
| GCACUGGAUGUAGGAUAUCAGGACGAUAAGUCCUGAGAAGGACAUGAGGAUCACCCAUGUGAAAAUUACCAGUGCAAUAAUAUA | 0.0144 µM | 0.0399 µM |  |  |
| CGCCUGCGUAGAAUUAGCAGCUGACAGGAUAUGACAUGAGGAUCACCCAUGUGAAAUAAGAAGAGUCAGAAGGGUCACGACGCG | 0.0108 µM | 0.00877 µM |  |  |
| CAGGUCUGAGGAUAUCCAUCUUCAUACAUGAGGAUCACCCAUGUUUCCCUCUGGGUUUUCGGAGAAGGCAGUUUUU | 0.358 µM | 0.293 µM |  |  |
| UUAAUUAAUUAAUUCGUCAAUUACAUGAGGAUCACCCAUGUAUAGGAUAUGCAGUGGAAUACACUGCAGAAGGAUACAUAGACG | 0.0226 µM | 0.0415 µM |  |  |
| UUUUAACAUGAGGAUCACCCAUGUGAGGAUAUCGAAAUUUAUAUUUAUAUUUAUAUUUCGAGAAGGCACAUUUU | 0.176 µM | 0.156 µM |  |  |
| GCUGUCGCAUGAGGAUAUGGUCAGCUUUGCUGACCAGAAGGCAUGUCAAUAGACAUGAGGAUCACCCAUGUAGUAAAGACAGCU |  |  | 0.375 µM | 0.0339 µM |
| CGUGUAAACUCAGGAUAUCCUGCGAGCAACGGGUAUUGAGUCUUCACAUGAGGAUCACCCAUGUAGGAGAAGGGAGGUACAAAA | 0.0726 µM | 0.187 µM |  |  |
| CAAUUGGCACAGAAGGGUGACAUGAGGAUCACCCAUGUAGCGUGGCACUCAGGAGAAGCCACGCCACAGGAUAUGUGCGGGCAC |  |  | 0.0346 µM | 0.0416 µM |
| CACUGCAAUGUAGGAUAUCGACUGGAUAACAGUCGAGAAGGACAUGAGGAUCACCCAUGUCAUCCUAAUAAUAAAUAAGCAGUG | 0.0153 µM | 0.0192 µM |  |  |
| GCGUCAGAAUUAAUUGUGACAUACAGAAGGCAAAAGUAAGGAUAAGACAUGAGGAUCACCCAUGUUGAGGAUAUGUAGAGAAUC | 0.0107 µM | 0.00864 µM |  |  |
| CCCUCAAGCGAGGAUAUAAAUGCGCAUUCGCGGUUAGAAGGCGCUACAUGAGGAUCACCCAUGUAAUAAAAUGG | 0.0682 µM | 0.0864 µM |  |  |
| CUUCGUGAUGCAGGAUAUGUUUGCUUUUUGCGCACAGAAGGGCAUCACAUGAGGAUCACCCAUGUGAGUAGAAAACCGUGGAAA | 0.0141 µM | 0.0793 µM |  |  |
| AAAUAGGCAGGAUAUACAUGAGGAUCACCCAUGUGCCUAUGAAAGGUAAUUUUGAAAGGUAGAAGGGCCUAAAA | 0.0105 µM | 0.0121 µM |  |  |
| AUUUGUAACCAGAAGGACAUGAGGAUCACCCAUGUAGGAUAUGGGCUUCUCAGGGCUGAGGAGUGAUCCCACAGGGACUUACGG |  |  | 0.117 µM | 0.018 µM |
| CCUGCACAUGAGGAUCACCCAUGUCAGGAUAUCUCGCCGUCGGCUUGCCGACGGUAUUAGAGAAGGGACAAGGG | 0.0234 µM | 0.029 µM |  |  |
| UUCGGCAGUGCAGGAUAUCUAGAGAAACACCUAAGAGAAGGGCAAACAUGAGGAUCACCCAUGUUUGGCGUGAGGUGAAGUUAG | 0.00599 µM | 0.00602 µM |  |  |
| AAAUAAAUUAGUAUGAUAUCUUCACAUGAGGAUCACCCAUGUCAGGAUAUUUGUCCUAAAAGGACAGAGAAGGGACAUACUAUA | 0.00608 µM | 0.00831 µM |  |  |
| UAUUAUGUCAGAGGAUAUAUAAAUAAAUUUAUAACAUGAGGAUCACCCAUGUACUUUAGUGUGAGGUAGAAGGUUGAUAAGAUA |  |  | 0.0372 µM | 0.0226 µM |
| UACGUACAGAAGUACUCCGGGUCCAGAAGGGACAUGAGGAUCACCCAUGUACCGUUGAUUGCUUGUCAGGAUAUGGACCCAGCC | 0.00776 µM | 0.029 µM |  |  |
| GACCGAUAGUCAGGAUAUGCAUGGUUAGUUGAUUACAUGAGGAUCACCCAUGUAGAAGGGACUUUGGCUAAAUCCGUGAUGCGU | 0.0223 µM | 0.0517 µM |  |  |
| UUUUCUUUUGUGAGGAUAUACUUCUUUUUCUUUUUGUAGAAGGCACAUGAGGAUCACCCAUGUUUUCUUUUCUC | 0.0121 µM | 0.016 µM |  |  |
| UAAAUUUUAUGAUAUUAUGACAGUAGAAGGCUAUACAUGUUGAUACAUGAGGAUCACCCAUGUAUAGAGGAUAUAUACAAUUAU | 1.05 µM | 0.315 µM |  |  |
| AGGUUGGGAGGAUAUCCAAUAUAUGACAUGAGGAUCACCCAUGUUUCCACUCGUACCUCCGGAGAAGGCCCUUCCA | 0.0217 µM | 0.023 µM |  |  |
| GUAUAUAGUGUGAGGAUAUGCUGGUCCUUGGAUCAGCAGAAGGCACAUGAGGAUCACCCAUGUAGUUUAUUAUG | 0.0197 µM | 0.078 µM |  |  |
| UGUCAUUUACAGAAGGGUAGUUGGGUUUUACAUGAGGAUCACCCAUGUUUUACAGGAUAUGUGUUUUGUUACUAUUAAAGUUCA | 0.0665 µM | 0.123 µM |  |  |
| AAGCAACAUGAGGAUCACCCAUGUAGCAGGGUCAGAGGAUAUUUGAGCUUGGCGAGGGUUAAAGAAGGUUGAUAUC |  |  | 0.0387 µM | 0.0436 µM |
| AAAAAAAAAAGCUAGGAUAUCCAAAAAAAAACAUGAGGAUCACCCAUGUAAAAAAAAAAAAAAUGGGAGAAGGAGCAAAAAAAAAA |  |  | 0.0524 µM | 0.0269 µM |

— the EternaBench riboswitch data
